Source: ChEMBL document CHEMBL1811814, “Synthesis and evaluation of indole, pyrazole, chromone and pyrimidine based conjugates for tumor growth inhibitory activities--development of highly efficacious cytotoxic agents” (Eur J Med Chem, 2010)

How the values were obtained:
Format in all cases: functional
Parameters in all cases: scale not given: the % may be the effect or the level left
CCRF-CEM = assay: Growth inhibition of human CCRF-CEM cells assessed tumor cell growth at 10^-5 M
In short: (§1)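 NCI 60-human-tumor-cell-line panel screen. Each compound was tested at a single concentration of 10^-5 M, and percent growth of tumor cells was recorded for each cell line. Growth inhibition was expressed from these percent-growth values.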

HL-60(TB) = assay: Growth inhibition of human HL-60(TB) cells assessed tumor cell growth at 10^-5 M
In short: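 HL-60(TB), part of the 60-line panel, tested at a single concentration of 10^-5 M. The read-out is percent tumor cell growth relative to untreated growth.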

K562 = assay: Growth inhibition of human K562 cells assessed tumor cell growth at 10^-5 M; in short: as §1
MOLT-4 = assay: Growth inhibition of human MOLT4 cells assessed tumor cell growth at 10^-5 M; in short: as §1
[1] = Growth inhibition of human […] cells assessed tumor cell growth at 10^-5 M; in short: as §1
SR = assay: Growth inhibition of human SR cells assessed tumor cell growth at 10^-5 M
In short: (§2)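 Single-dose screen at 10^-5 M across the 60 human tumor cell line panel, run to NCI standards. The value is the percent growth of each cell line in the presence of compound. Compounds active at this dose moved on to five-concentration testing (10^-4 to 10^-8 M).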

A549 = assay: Growth inhibition of human A549 cells assessed tumor cell growth at 10^-5 M; in short: as §1
EKVX = assay: Growth inhibition of human EKVX cells assessed tumor cell growth at 10^-5 M; in short: as §1
HOP-62 = assay: Growth inhibition of human HOP62 cells assessed tumor cell growth at 10^-5 M; in short: as §1
HOP-92 = assay: Growth inhibition of human HOP92 cells assessed tumor cell growth at 10^-5 M; in short: as §1
NCI-H226 = assay: Growth inhibition of human NCI-H226 cells assessed tumor cell growth at 10^-5 M; in short: as §1
NCI-H23 = assay: Growth inhibition of human NCI-H23 cells assessed tumor cell growth at 10^-5 M; in short: as §1
NCI-H322M = assay: Growth inhibition of human NCI-H322M cells assessed tumor cell growth at 10^-5 M; in short: as §1
HCC 2998 = assay: Growth inhibition of human HCC2998 cells assessed tumor cell growth at 10^-5 M; in short: as §1
HCT-116 = assay: Growth inhibition of human HCT116 cells assessed tumor cell growth at 10^-5 M; in short: as §1
HCT-15 = assay: Growth inhibition of human HCT15 cells assessed tumor cell growth at 10^-5 M; in short: as §1
HT-29 = assay: Growth inhibition of human HT-29 cells assessed tumor cell growth at 10^-5 M; in short: as §1
KM12 = assay: Growth inhibition of human KM12 cells assessed tumor cell growth at 10^-5 M; in short: as §1
SW-620 = assay: Growth inhibition of human SW620 cells assessed tumor cell growth at 10^-5 M; in short: as §2
SF-268 = assay: Growth inhibition of human SF268 cells assessed tumor cell growth at 10^-5 M; in short: as §1
SNB-75 = assay: Growth inhibition of human SNB75 cells assessed tumor cell growth at 10^-5 M; in short: as §2
U-251 = assay: Growth inhibition of human U251 cells assessed tumor cell growth at 10^-5 M; in short: as §2
LOX IMVI = assay: Growth inhibition of human LOXIMVI cells assessed tumor cell growth at 10^-5 M; in short: as §1
Malme-3M = assay: Growth inhibition of human MALME-3M cells assessed tumor cell growth at 10^-5 M; in short: as §1
M14 = assay: Growth inhibition of human M14 cells assessed tumor cell growth at 10^-5 M; in short: as §1
MDA-MB-435 = assay: Growth inhibition of human MDA-MB-435 cells assessed tumor cell growth at 10^-5 M; in short: as §1
SK-MEL-2 = assay: Growth inhibition of human SK-MEL-2 cells assessed tumor cell growth at 10^-5 M; in short: as §1
SK-MEL-28 = assay: Growth inhibition of human SK-MEL-28 cells assessed tumor cell growth at 10^-5 M; in short: as §1
UACC-257 = assay: Growth inhibition of human UACC257 cells assessed tumor cell growth at 10^-5 M; in short: as §2
UACC-62 = assay: Growth inhibition of human UACC62 cells assessed tumor cell growth at 10^-5 M; in short: as §2
IGROV-1 = assay: Growth inhibition of human IGROV1 cells assessed tumor cell growth at 10^-5 M; in short: as §1
OVCAR-3 = assay: Growth inhibition of human OVCAR3 cells assessed tumor cell growth at 10^-5 M; in short: as §1
OVCAR-4 = assay: Growth inhibition of human OVCAR4 cells assessed tumor cell growth at 10^-5 M; in short: as §1
OVCAR-5 = assay: Growth inhibition of human OVCAR5 cells assessed tumor cell growth at 10^-5 M; in short: as §1
OVCAR-8 = assay: Growth inhibition of human OVCAR8 cells assessed tumor cell growth at 10^-5 M; in short: as §1
NCI/ADR-RES = assay: Growth inhibition of human NCI/ADR-RES cells assessed tumor cell growth at 10^-5 M; in short: as §1
786-0 = assay: Growth inhibition of human 786-0 cells assessed tumor cell growth at 10^-5 M; in short: as §1
A498 = assay: Growth inhibition of human A498 cells assessed tumor cell growth at 10^-5 M; in short: as §1
ACHN = assay: Growth inhibition of human ACHN cells assessed tumor cell growth at 10^-5 M; in short: as §1
CAKI-1 = assay: Growth inhibition of human Caki1 cells assessed tumor cell growth at 10^-5 M; in short: as §1
RXF 393 = assay: Growth inhibition of human RXF393 cells assessed tumor cell growth at 10^-5 M; in short: as §1
SN12C = assay: Growth inhibition of human SN12C cells assessed tumor cell growth at 10^-5 M; in short: as §1
UO-31 = assay: Growth inhibition of human UO31 cells assessed tumor cell growth at 10^-5 M; in short: as §2
PC-3 = assay: Growth inhibition of human PC3 cells assessed tumor cell growth at 10^-5 M; in short: as §1
DU-145 = assay: Growth inhibition of human DU145 cells assessed tumor cell growth at 10^-5 M; in short: as §1
MDA-MB-231 = assay: Growth inhibition of human MDA-MB-231 cells assessed tumor cell growth at 10^-5 M; in short: as §1
[2] = Growth inhibition of human Hs 578T cells assessed tumor cell growth at 10^-5 M; in short: as §1
BT-549 = assay: Growth inhibition of human BT549 cells assessed tumor cell growth at 10^-5 M; in short: as §1
MDA-MB-468 = assay: Growth inhibition of human MDA-MB-468 cells assessed tumor cell growth at 10^-5 M; in short: as §1

Structure (SMILES): CN1C(=O)C(=Cc2coc3ccccc3c2=O)C(=O)N(C)C1=O
- Activity (CCRF-CEM): 97.29%
- Activity (HL-60(TB)): 92.68%
- Activity (K562): 105.28%
- Activity (MOLT-4): 81.25%
- Activity [1]: 62.63%
- Activity (SR): 72.89%
- Activity (A549): 104.96%
- Activity (EKVX): 98.76%
- Activity (HOP-62): 84.39%
- Activity (HOP-92): 87.53%
- Activity (NCI-H226): 87.83%
- Activity (NCI-H23): 84.27%
- Activity (NCI-H322M): 115.86%
- Activity (HCC 2998): 99.12%
- Activity (HCT-116): 85.46%
- Activity (HCT-15): 82.74%
- Activity (HT-29): 112.32%
- Activity (KM12): 109.04%
- Activity (SW-620): 102.73%
- Activity (SF-268): 98.13%
- Activity (SNB-75): 85.44%
- Activity (U-251): 93.36%
- Activity (LOX IMVI): 89.46%
- Activity (Malme-3M): 137.21%
- Activity (M14): 90.53%
- Activity (MDA-MB-435): 104.58%
- Activity (SK-MEL-2): 95.42%
- Activity (SK-MEL-28): 108.31%
- Activity (UACC-257): 94.47%
- Activity (UACC-62): 87.77%
- Activity (IGROV-1): 95.15%
- Activity (OVCAR-3): 103.79%
- Activity (OVCAR-4): 97.92%
- Activity (OVCAR-5): 92.09%
- Activity (OVCAR-8): 86.75%
- Activity (NCI/ADR-RES): 85.24%
- Activity (786-0): 95.26%
- Activity (A498): 120.85%
- Activity (ACHN): 93.31%
- Activity (CAKI-1): 105.77%
- Activity (RXF 393): 91.99%
- Activity (SN12C): 88.79%
- Activity (UO-31): 67.73%
- Activity (PC-3): 94.7%
- Activity (DU-145): 106.58%
- Activity (MDA-MB-231): 96.45%
- Activity [2]: 96.44%
- Activity (BT-549): 87.93%
- Activity (MDA-MB-468): 104.25%
